Among the data in ChEMBL document CHEMBL1152606, “Thienylhalomethylketones: Irreversible glycogen synthase kinase 3 inhibitors as useful pharmacological tools” (Bioorg Med Chem, 2009) are IC50 and inhibition values, retold here.

Experiment [1] deals with Glycogen synthase kinase-3 beta (Homo sapiens, UniProt P49841). As to the kind of experiment: Inhibition of GSK3-beta by liquid scintillation counting. In a few lines:
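GSK-3β enzyme incubated with test compound at various concentrations, GS-1 peptide substrate (15 mM as printed), 15 μM ATP plus 0.2 μCi [γ-32P]ATP, in 50 mM Tris pH 7.5, 10 mM MgCl2, 1 mM EGTA, 1 mM EDTA; 20 min at 37 °C. Aliquots spotted on P81 phosphocellulose, washed in 1% phosphoric acid, counted by liquid scintillation.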

In experiment [2] the target is Dual specificity mitogen-activated protein kinase kinase 1 (Oryctolagus cuniculus) (UniProt P29678). In words: Inhibition of rabbit recombinant MEK1 expressed in Escherichia coli at 10 uM by liquid scintillation counting in presence of [33gammaP]ATP. In a few lines: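 Rabbit recombinant MEK1 from E. coli; ATP plus unactivated MAP kinase (0.01 mg/mL) as substrate; staurosporine reference; liquid scintillation detection; 10 µM.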

For experiment [3], the target named is T1, Alpha-2A adrenergic receptor (Rattus norvegicus) (UniProt P22909).
T1 sequence (whole entry): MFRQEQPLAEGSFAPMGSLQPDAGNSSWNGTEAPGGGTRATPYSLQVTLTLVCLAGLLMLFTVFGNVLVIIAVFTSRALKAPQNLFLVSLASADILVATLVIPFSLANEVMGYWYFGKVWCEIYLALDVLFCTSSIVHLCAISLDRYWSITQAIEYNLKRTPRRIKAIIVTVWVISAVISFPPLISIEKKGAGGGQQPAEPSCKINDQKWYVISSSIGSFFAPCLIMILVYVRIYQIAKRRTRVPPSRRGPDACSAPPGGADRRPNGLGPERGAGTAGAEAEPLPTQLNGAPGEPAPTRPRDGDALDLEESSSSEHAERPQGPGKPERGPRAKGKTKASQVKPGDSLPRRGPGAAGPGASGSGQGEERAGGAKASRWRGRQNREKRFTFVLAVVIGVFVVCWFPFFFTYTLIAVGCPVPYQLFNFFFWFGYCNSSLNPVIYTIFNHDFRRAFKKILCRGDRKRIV
In words: Displacement of [3H]RX821002 from alpha2 adrenoceptor in rat cerebral cortex at 10 uM. It counts as tissue-based. In a few lines: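 Rat cerebral cortex source; [3H]RX 821002 ligand at 0.5 nM; yohimbine as reference compound; non-selective alpha-2 site.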

For experiment [4], the target named is Insulin receptor (Homo sapiens) (UniProt P06213). In words: Inhibition of human recombinant IR at 10 uM by liquid scintillation counting in presence of [33gammaP]ATP. The essentials: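 Human recombinant insulin receptor kinase; [γ33-P]ATP plus poly GT (0.03 mg/mL); staurosporine reference; liquid scintillation detection; 10 µM compound.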
The species named for experiment [5] is Rattus norvegicus. As to the kind of experiment: Displacement of [3H]AMPA from AMPA receptor in rat cerebral cortex at 10 uM. The class given is tissue-based.
The species named for experiment [6] is Rattus norvegicus. As to the kind of experiment: Inhibition of rat CAM2 at 10 uM by liquid scintillation counting in presence of [33gammaP]ATP. In a few lines:
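CaM kinase II from rat brain; [γ33-P]ATP plus autocamtide-2 (5 µM); staurosporine reference; labelled autocamtide-2 counted by liquid scintillation; compounds at 10 µM.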

The next experiment is filed under the species Bos taurus. As to the kind of experiment: Inhibition of bovine thymus p56LCK at 10 uM by liquid scintillation counting in presence of [33gammaP]ATP. In a few lines:
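p56lck from bovine thymus; [γ33-P]ATP with polyGT (0.5 mg/mL) substrate; staurosporine reference; liquid scintillation read-out; compounds tested at 10 µM.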

The target in experiment [7] is Epidermal growth factor receptor (Homo sapiens) (UniProt P00533). In words: Inhibition of EGFR in human A431 at 10 uM by liquid scintillation counting in presence of [33gammaP]ATP. In a few lines:
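EGFR kinase from A-431 cells; substrate [γ33-P]ATP plus poly GAT (0.48 mg/mL); PD 153035 reference; product measured by liquid scintillation; compounds at 10 µM.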

Experiment [8] concerns the target D(3) dopamine receptor (Homo sapiens) (UniProt P35462). As to the kind of experiment: Displacement of [3H]spiperone from human recombinant dopamine D3 receptor expressed in CHO cells at 10 uM. The class given is cell-based. The essentials: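 Human recombinant D3 receptor from CHO cells; [3H]spiperone 0.3 nM as ligand; (+)-buctaclamol reference compound.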
Experiment [9] concerns the target Glutamate NMDA receptor (Rattus norvegicus) (UniProt P35439+Q00959+Q00960+Q00961+Q62645+Q8VHN2+Q9R1M7). In words: Displacement of [3H]CGP39653 from NMDA receptor in rat cerebral cortex at 10 uM. It counts as tissue-based. A general note: Loss of bound radioactivity is the signal in a displacement assay; it reports binding, not function.
The target in experiment [10] is Tyrosine-protein kinase ABL1 (Mus musculus) (UniProt P00520). As to the kind of experiment: Inhibition of mouse recombinant Abl expressed in Escherichia coli at 10 uM by fluorescence polarization.
In experiment [11] the test system is 5-HT (non-selective) serotonin receptor (Rattus norvegicus). As to the kind of experiment: Inhibition of [3H]serotonine binding to non-selective 5-HT serotoninergic receptor in rat cerebral cortex at 10 uM.
The target of experiment [12] is D(2) dopamine receptor (Homo sapiens) (UniProt P14416). As to the kind of experiment: Displacement of [3H]spiperone from human recombinant dopamine D2 receptor expressed in CHO cells at 10 uM. The class given is cell-based. In a few lines: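 Human recombinant D2 receptor expressed in CHO cells; [3H]spiperone ligand at 0.3 nM; (+)-buctaclamol as reference compound.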

For experiment [13], the species on record is Rattus norvegicus. In words: Displacement of [3H]cystisine from alpha-BGTX sensitive nicotinic acetylcholine receptor in rat cerebral cortex. It counts as tissue-based. On the set-up: concentration or dose not given beside the values. The conditions noted are these: concentration not given here.
For experiment [14], the species on record is Rattus norvegicus. In words: Inhibition of rat recombinant MAPK at 10 uM by liquid scintillation counting in presence of [33gammaP]ATP. The essentials: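 Rat recombinant ERK42 MAP kinase expressed in E. coli; [γ33-P]ATP with MBP (0.5 mg/mL); staurosporine reference; liquid scintillation read-out; 10 µM compound.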
Experiment [15] is filed under the species Rattus norvegicus. As to the kind of experiment: Displacement of [3H]cystisine from alpha-BGTX insensitive nicotinic acetylcholine receptor in rat cerebral cortex at 10 uM. The class given is tissue-based.
Experiment [16] concerns the target Proto-oncogene tyrosine-protein kinase Src (Homo sapiens) (UniProt P12931). As to the kind of experiment: Inhibition of Src at 10 uM.
Experiment [17] is described as follows: Displacement of [3H]QNB from muscarinic receptor at 10 uM.

pIC50: −log10 of the molar value. A value given as a limit tells only on which side of the number the result lay.

One may read the pIC50 as the negative decadic logarithm of the IC50, by convention in mol/L. In general, inhibition refers to the relative decrease from the control value, in per cent.

Chain of D(3) dopamine receptor (Homo sapiens) (P35462 whole entry): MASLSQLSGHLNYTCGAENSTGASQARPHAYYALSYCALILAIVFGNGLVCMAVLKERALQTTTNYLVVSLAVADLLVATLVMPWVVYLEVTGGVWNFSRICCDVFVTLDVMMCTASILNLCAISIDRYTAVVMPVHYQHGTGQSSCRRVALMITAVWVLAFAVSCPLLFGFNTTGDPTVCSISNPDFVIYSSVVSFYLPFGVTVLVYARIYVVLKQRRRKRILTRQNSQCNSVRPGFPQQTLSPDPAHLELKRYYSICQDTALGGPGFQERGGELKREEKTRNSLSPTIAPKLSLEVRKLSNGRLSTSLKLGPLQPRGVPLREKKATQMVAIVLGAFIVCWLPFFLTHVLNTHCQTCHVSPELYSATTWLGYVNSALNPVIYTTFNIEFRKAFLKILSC
Chain of Dual specificity mitogen-activated protein kinase kinase 1 (Oryctolagus cuniculus) (P29678 whole entry): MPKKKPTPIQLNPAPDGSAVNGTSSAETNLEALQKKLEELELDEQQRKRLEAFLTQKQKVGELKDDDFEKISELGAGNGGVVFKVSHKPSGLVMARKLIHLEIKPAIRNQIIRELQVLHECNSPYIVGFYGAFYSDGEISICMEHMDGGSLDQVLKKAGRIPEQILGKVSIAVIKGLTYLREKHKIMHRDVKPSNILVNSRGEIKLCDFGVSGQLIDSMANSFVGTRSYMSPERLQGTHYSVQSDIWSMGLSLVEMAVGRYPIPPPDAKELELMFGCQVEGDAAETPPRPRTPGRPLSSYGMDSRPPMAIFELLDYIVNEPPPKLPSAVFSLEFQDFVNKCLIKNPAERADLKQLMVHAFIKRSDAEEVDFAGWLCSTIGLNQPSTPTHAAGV
Chain of Insulin receptor (Homo sapiens) (P06213 28-758 limits assumed): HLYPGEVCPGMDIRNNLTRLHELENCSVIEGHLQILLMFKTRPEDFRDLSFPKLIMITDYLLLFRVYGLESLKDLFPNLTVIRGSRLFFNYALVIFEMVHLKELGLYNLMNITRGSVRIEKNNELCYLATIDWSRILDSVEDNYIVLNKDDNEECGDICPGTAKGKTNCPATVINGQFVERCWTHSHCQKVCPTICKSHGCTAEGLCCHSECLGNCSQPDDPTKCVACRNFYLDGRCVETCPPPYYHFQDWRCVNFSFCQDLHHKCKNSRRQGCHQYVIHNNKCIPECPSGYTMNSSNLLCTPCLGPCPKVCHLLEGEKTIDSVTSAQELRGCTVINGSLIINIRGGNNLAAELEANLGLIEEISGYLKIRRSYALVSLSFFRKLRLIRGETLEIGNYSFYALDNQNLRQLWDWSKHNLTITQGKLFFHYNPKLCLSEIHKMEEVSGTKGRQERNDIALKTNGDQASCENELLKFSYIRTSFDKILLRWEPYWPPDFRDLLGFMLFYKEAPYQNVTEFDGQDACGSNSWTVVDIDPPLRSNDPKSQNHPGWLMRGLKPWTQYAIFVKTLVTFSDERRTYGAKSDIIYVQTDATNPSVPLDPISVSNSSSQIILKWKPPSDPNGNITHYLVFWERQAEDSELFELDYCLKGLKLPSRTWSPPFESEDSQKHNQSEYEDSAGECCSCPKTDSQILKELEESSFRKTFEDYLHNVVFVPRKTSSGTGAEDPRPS
Chain of Insulin receptor (Homo sapiens) (P06213 763-1382 limits assumed): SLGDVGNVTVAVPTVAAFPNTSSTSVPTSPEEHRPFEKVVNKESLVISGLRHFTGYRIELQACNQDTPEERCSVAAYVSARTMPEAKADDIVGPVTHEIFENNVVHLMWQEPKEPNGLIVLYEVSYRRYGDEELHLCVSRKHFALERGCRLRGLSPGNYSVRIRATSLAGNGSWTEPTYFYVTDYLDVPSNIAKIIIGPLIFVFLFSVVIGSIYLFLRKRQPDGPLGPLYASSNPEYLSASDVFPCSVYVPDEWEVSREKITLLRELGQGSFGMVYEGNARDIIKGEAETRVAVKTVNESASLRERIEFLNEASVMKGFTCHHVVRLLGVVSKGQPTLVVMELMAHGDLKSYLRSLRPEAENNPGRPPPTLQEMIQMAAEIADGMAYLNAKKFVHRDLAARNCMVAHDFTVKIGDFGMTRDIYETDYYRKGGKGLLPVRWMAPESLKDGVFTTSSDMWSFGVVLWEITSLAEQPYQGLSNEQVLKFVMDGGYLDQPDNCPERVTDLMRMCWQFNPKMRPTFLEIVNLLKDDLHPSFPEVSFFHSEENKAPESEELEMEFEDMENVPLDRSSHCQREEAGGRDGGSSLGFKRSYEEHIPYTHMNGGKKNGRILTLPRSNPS
Chain of Proto-oncogene tyrosine-protein kinase Src (Homo sapiens) (P12931 2-536 limits assumed): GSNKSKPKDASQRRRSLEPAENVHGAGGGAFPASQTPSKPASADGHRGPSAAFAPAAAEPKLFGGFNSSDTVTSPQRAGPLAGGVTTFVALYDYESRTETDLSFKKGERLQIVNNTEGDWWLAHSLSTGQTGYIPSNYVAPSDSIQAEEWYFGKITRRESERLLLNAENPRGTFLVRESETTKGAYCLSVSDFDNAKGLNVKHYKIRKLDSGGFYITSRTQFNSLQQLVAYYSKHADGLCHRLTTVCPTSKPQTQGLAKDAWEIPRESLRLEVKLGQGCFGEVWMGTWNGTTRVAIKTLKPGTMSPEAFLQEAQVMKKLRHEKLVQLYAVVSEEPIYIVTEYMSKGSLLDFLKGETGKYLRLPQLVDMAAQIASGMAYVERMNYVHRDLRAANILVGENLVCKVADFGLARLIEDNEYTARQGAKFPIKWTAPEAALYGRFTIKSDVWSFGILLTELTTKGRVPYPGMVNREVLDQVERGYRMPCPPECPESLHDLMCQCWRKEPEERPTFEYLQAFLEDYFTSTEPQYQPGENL
Chain of D(2) dopamine receptor (Homo sapiens) (P14416 whole entry): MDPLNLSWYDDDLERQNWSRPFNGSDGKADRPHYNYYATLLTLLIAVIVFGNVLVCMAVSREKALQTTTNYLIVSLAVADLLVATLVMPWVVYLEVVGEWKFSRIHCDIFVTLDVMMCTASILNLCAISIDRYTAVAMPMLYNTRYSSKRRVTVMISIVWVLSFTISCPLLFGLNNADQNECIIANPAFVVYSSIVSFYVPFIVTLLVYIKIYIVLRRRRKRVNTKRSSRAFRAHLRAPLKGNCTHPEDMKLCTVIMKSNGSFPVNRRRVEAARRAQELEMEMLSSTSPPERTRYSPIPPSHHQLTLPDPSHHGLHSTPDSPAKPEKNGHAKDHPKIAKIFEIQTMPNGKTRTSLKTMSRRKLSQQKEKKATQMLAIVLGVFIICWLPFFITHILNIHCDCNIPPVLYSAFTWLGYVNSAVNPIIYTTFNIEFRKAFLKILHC
Chain of Glycogen synthase kinase-3 beta (P49841 whole entry): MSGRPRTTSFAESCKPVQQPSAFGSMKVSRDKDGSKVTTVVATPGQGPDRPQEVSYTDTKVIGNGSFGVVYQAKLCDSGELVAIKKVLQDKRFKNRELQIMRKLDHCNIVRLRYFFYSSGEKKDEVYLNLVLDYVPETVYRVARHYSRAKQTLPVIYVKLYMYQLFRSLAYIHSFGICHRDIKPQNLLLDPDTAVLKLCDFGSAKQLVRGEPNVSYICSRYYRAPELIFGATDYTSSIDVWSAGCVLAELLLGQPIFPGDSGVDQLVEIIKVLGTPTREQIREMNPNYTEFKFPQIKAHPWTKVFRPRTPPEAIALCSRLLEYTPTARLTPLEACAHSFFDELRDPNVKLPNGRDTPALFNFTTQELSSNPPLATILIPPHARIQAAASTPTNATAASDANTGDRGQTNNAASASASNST
Chain of Tyrosine-protein kinase ABL1 (Mus musculus) (P00520 whole entry): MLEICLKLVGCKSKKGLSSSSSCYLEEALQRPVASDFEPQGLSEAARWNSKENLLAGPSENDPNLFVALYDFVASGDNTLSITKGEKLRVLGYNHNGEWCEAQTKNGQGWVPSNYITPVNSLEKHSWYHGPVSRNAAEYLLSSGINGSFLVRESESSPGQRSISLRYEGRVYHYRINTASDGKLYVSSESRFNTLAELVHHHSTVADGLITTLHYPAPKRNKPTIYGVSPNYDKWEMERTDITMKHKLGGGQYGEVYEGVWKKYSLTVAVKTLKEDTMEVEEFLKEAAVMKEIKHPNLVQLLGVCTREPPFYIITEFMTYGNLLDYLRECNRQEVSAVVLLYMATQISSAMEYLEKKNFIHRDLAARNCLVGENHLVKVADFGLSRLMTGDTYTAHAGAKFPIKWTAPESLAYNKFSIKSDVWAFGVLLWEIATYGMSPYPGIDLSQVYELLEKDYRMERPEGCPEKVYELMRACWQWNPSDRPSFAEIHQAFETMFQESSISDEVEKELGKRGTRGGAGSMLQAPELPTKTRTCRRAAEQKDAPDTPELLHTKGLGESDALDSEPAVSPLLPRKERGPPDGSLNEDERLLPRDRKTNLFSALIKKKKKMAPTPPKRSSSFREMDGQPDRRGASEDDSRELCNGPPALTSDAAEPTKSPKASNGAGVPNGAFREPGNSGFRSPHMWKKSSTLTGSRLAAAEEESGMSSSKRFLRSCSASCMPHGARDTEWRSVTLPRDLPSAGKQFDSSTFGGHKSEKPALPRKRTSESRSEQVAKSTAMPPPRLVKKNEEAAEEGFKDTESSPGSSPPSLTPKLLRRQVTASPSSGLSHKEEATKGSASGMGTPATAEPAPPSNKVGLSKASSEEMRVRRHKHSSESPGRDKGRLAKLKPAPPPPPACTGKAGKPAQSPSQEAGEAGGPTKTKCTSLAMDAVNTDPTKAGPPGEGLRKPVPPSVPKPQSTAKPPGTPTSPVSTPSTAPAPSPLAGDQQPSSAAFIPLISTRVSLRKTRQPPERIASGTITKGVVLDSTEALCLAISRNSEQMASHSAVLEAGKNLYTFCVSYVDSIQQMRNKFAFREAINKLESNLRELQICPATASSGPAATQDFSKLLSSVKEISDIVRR

Regarding `CC(=O)c1ccccc1` [ACETOPHENONE], in experiment [1], the pIC50 was less than 4.00.

With `O=C(CCCCl)c1ccc(Br)s1`, the pIC50 in experiment [1] was less than 4.00.

With `CC(=O)c1csc(C(=O)CCl)c1`, the inhibition in [2] is 12%; in [3], less than 10%; in [4], less than 10%; in the experiment filed under Rattus norvegicus [5], less than 10%; in the experiment listed under Rattus norvegicus [6], less than 10%; in the experiment filed under Bos taurus it was less than 10%. Besides, the inhibition in experiment [7], in [8], in [9], in [10], in experiment [11] and in [12] was less than 10% in each case. Also, the inhibition in the experiment filed under Rattus norvegicus [13] was less than 10%; in the experiment filed under Rattus norvegicus [14] it was less than 10%; in the experiment filed under Rattus norvegicus [15] it was 17%; in experiment [16], 22%; in [17], less than 10%.

For `CCSC1=NC(c2ccccc2)=NN(c2ccccc2)c2ccccc21`, the pIC50 in experiment [1] was less than 4.00.

`O=C(Nn1c2ccccc2c2ccccc21)c1ccccc1` showed a pIC50 in [1] of less than 4.00.

`O=Cc1cc(Br)c(Br)s1` gave a pIC50 in experiment [1] of less than 4.00.

Consider `O=C(CCl)c1scc(Br)c1Br`, for which the inhibition in experiment [2] is less than 10%; in [3], less than 10%; in [4] it was less than 10%; in the experiment filed under Rattus norvegicus [5], less than 10%; in the experiment listed under Rattus norvegicus [6], less than 10%; in the experiment listed under Bos taurus it was 20%. Besides, the inhibition is less than 10% in [7]; 12% in [8]; less than 10% in experiment [9]; less than 10% in experiment [10]; less than 10% in [11]; less than 10% in experiment [12]. Further, the inhibition in the experiment listed under Rattus norvegicus [13] is less than 10%; in the experiment filed under Rattus norvegicus [14] it was less than 10%; in the experiment filed under Rattus norvegicus [15], less than 10%; in experiment [17], 11%.

As for `O=Nn1c2ccccc2c2cc(Cl)ccc21`, the pIC50 in experiment [1] is less than 4.00.

`CC(N)Cc1cc(Cl)cs1` (centres undefined): the negative logarithm of the IC50 (pIC50) in experiment [1] was less than 4.00.

As to `Cc1sc(C(=O)CCl)cc1C(=O)CCl`, the inhibition is less than 10% in experiment [2]; less than 10% in experiment [3]; 12% in [4]; less than 10% in the experiment filed under Rattus norvegicus [5]; less than 10% in the experiment filed under Rattus norvegicus [6]; 17% in the experiment filed under Bos taurus. In addition, the inhibition in experiment [7] is 25%; in experiment [8], less than 10%; in [9], less than 10%; in [10], less than 10%; in experiment [11], less than 10%; in experiment [12], less than 10%. Further, the inhibition was less than 10% in the experiment listed under Rattus norvegicus [13]; less than 10% in the experiment listed under Rattus norvegicus [14]; less than 10% in the experiment filed under Rattus norvegicus [15]; 54% in experiment [16]; less than 10% in [17].

`CCOC(=O)c1sc(C)c(C)c1O` gave a pIC50 in [1] of less than 4.00.

As to `O=C(CBr)c1cc(Br)c(Br)s1`, the inhibition in experiment [2] is less than 10%; in experiment [3] it was less than 10%; in experiment [4], 12%; in the experiment listed under Rattus norvegicus [5], less than 10%; in the experiment filed under Rattus norvegicus [6] it was less than 10%; in the experiment filed under Bos taurus, less than 10%. In addition, the inhibition in experiment [7], in experiment [8], in experiment [9], in [10], in experiment [11] and in experiment [12] was less than 10% each time. Besides, the inhibition in the experiment filed under Rattus norvegicus [13] was less than 10%; in the experiment listed under Rattus norvegicus [14] it was less than 10%; in the experiment listed under Rattus norvegicus [15], less than 10%; in [16], 76%; in experiment [17], less than 10%. For the same molecule, the pIC50 in experiment [1] was 6.00.

Consider `O=C(CBr)c1sc(Br)cc1Br`, for which the pIC50 in [1] was 6.00.

As for `O=C(CCCCl)c1ccc(Cl)s1`, in [1], the pIC50 was less than 4.00.

In turn, `OC(CCl)c1sc(Br)c(Br)c1Br` (centres undefined) had a pIC50 in experiment [1] of 4.12.

As for `CCOC(=O)c1cccs1`, the pIC50 in experiment [1] is less than 4.00.

In the case of `O=C(CBr)c1ccc(Br)s1`, in experiment [1], the pIC50 was 6.00.

As to `O=C(CBr)c1scc(Br)c1Br`, the inhibition (in [2]; in experiment [3]; in experiment [4]; in the experiment listed under Rattus norvegicus [5]; in the experiment listed under Rattus norvegicus [6]; in the experiment listed under Bos taurus) was less than 10% in each case. The inhibition in experiment [7] was 17%; in experiment [8] it was less than 10%; in experiment [9] it was less than 10%; in experiment [10], less than 10%; in experiment [11] it was less than 10%; in experiment [12], less than 10%. For the same molecule, the inhibition in the experiment filed under Rattus norvegicus [13] was less than 10%; in the experiment filed under Rattus norvegicus [14], less than 10%; in the experiment listed under Rattus norvegicus [15], 22%; in experiment [16] it was 66%; in experiment [17], less than 10%. In experiment [1], this molecule had a pIC50 of 6.00.

The molecule `c1ccc(-c2nc(-c3ccccc3)n(-c3ccccc3)n2)cc1` had a pIC50 in experiment [1] of less than 4.00.

`N=C(c1ccccc1Cl)c1ccccc1N(NC(=O)c1ccccc1)c1ccccc1`: in experiment [1], the pIC50 is less than 4.00.

Turning to `O=Cc1cccs1` [2-THIOPHENENECARBOXALDEHYDE], in experiment [1], the pIC50 was less than 4.00.

Consider `O=C(CCl)c1cc(Cl)sc1Cl`, for which the inhibition in [2] is less than 10%; in [3], less than 10%; in experiment [4], less than 10%; in the experiment listed under Rattus norvegicus [5], 17%; in the experiment filed under Rattus norvegicus [6], 10%; in the experiment filed under Bos taurus, 41%. Moreover, the inhibition in [7] was less than 10%; in experiment [8], less than 10%; in experiment [9], less than 10%; in experiment [10] it was less than 10%; in [11], 12%; in experiment [12], less than 10%. The inhibition was less than 10% in the experiment filed under Rattus norvegicus [13]; less than 10% in the experiment listed under Rattus norvegicus [14]; less than 10% in the experiment filed under Rattus norvegicus [15]; 12% in experiment [16]; less than 10% in experiment [17].

For the molecule `CC(=O)c1ccc(Cl)cc1`, the pIC50 in experiment [1] is less than 4.00.

The molecule `COc1cc2c(cc1OC)C(=O)CC2` showed a pIC50 in experiment [1] of less than 4.00.

`CCOC(=O)c1ccccc1` [ETHYL BENZOATE] showed a pIC50 in [1] of less than 4.00.

Molecule `CCOC(=O)c1sc(SC(C)=O)cc1O` gave a pIC50 in experiment [1] of 4.60.

Consider `O=C(CCCCl)c1cc(Cl)sc1Cl`, for which the pIC50 in experiment [1] was less than 4.00.
